What is called IC50 is the midpoint of a concentration-inhibition curve. A word on the inhibition: it is the relative decrease from the control value, in per cent. As a reminder, the Papp A→B is the apparent permeability from the apical to the basolateral side of a cell layer.

Series [1] relates to HUVEC. Kind of series: Growth inhibition of HUVEC after 24 hrs in presence of VEGF by MTT assay. It counts as cell-based. The note with it: Homo sapiens. In outline: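 HUVECs exposed to compound in the presence of VEGF (50 ng/mL) for 24 h, with growth read by MTT assay. Value is the mean IC50 from triplicate experiments.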
In series [2] the test system is HUVEC. Kind of series: Antiangiogenic activity in HUVEC assessed as inhibition of VEGF-induced capillary tube formation after 8 hrs by matrigel based inverted microscopic analysis. It counts as functional, cell-based. The note with it: Homo sapiens. The method in brief: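 HUVECs treated with compound with or without VEGF (50 ng/mL) for 8 h. Intact tubes counted under a microscope, and IC50 calculated against control. Value is the mean IC50 from triplicate experiments.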

For series [3], the target named is Vascular endothelial growth factor receptor 2 (Homo sapiens) (UniProt P35968). Kind of series: Inhibition of VEGFR2 in HUVEC assessed as decrease in VEGF-induced AKT phosphorylation at […] residues pretreated for 30 mins followed by VEGF stimulation for 20 mins by Western blot analysis. It counts as cell-based. In outline: (§1)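 HUVECs pretreated with various compound concentrations for 30 min, then stimulated with VEGF (50 ng/mL) for 20 min. Phosphoproteins detected by immunoblot, with β-actin as loading control.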
Vascular endothelial growth factor receptor 2 (Homo sapiens), sequence (P35968 whole entry, the tested form may be a part, canonical isoform): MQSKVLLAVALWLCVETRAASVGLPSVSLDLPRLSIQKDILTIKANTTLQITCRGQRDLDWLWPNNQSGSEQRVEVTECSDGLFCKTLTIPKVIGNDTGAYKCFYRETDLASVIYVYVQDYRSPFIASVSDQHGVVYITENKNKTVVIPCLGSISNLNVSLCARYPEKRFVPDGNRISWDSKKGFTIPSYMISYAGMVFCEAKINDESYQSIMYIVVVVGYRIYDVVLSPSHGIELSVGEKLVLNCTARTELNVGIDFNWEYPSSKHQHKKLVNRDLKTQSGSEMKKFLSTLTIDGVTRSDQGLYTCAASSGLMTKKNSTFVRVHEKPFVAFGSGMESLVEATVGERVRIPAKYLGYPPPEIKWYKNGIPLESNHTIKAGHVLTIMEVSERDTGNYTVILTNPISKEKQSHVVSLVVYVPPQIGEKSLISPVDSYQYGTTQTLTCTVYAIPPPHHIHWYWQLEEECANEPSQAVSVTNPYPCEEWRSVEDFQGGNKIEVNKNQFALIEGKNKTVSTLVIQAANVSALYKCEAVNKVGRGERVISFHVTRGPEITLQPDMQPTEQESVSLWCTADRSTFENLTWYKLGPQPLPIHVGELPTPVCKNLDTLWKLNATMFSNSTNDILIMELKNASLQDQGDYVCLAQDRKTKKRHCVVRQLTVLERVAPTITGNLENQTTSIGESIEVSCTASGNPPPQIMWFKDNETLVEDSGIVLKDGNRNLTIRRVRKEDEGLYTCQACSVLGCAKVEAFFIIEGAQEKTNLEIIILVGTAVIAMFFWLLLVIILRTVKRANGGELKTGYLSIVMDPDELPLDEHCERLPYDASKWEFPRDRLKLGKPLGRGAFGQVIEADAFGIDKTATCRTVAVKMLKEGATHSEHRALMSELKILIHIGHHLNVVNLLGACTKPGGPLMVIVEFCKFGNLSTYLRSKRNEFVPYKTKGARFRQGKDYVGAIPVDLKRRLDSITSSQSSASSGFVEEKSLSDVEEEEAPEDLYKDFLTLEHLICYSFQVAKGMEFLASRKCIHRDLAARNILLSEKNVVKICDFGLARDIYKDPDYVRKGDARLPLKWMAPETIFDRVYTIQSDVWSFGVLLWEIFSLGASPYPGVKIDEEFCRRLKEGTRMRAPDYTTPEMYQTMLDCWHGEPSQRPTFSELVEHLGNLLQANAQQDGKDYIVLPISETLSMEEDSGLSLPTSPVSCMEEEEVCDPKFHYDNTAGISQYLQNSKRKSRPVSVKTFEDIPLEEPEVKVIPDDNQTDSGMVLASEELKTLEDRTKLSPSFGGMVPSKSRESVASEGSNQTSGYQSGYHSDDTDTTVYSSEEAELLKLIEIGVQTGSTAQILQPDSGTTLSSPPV
For orientation: In western blotting, separated proteins are transferred to a membrane and probed.

The target is the same in series [4]. Briefly: Inhibition of VEGFR2 in HUVEC assessed as decrease in VEGF-induced FAK phosphorylation at Tyr397 residues pretreated for 30 mins followed by VEGF stimulation for 20 mins by Western blot analysis. It counts as cell-based. The method in brief:
as §1

Series [5] has the same target. Kind of series: Inhibition of VEGFR2 in HUVEC assessed as decrease in VEGF-induced eNOS phosphorylation at Ser1177 residues pretreated for 30 mins followed by VEGF stimulation for 20 mins by Western blot analysis. It counts as cell-based. In outline: as §1
The nature of series [6]: Apparent permeability from apical to basolateral side in MDCK cells at 10 uM by LC-MS/MS analysis. It counts as ADME, cell-based, Canis lupus familiaris. Conditions: dog. The method in brief: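 Apparent permeability coefficient (Papp, A-B) measured across MDCK cell monolayers.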
The target in series [7] is T1, Protein kinase C iota type (Homo sapiens) (UniProt P41743).
T1 sequence (whole entry): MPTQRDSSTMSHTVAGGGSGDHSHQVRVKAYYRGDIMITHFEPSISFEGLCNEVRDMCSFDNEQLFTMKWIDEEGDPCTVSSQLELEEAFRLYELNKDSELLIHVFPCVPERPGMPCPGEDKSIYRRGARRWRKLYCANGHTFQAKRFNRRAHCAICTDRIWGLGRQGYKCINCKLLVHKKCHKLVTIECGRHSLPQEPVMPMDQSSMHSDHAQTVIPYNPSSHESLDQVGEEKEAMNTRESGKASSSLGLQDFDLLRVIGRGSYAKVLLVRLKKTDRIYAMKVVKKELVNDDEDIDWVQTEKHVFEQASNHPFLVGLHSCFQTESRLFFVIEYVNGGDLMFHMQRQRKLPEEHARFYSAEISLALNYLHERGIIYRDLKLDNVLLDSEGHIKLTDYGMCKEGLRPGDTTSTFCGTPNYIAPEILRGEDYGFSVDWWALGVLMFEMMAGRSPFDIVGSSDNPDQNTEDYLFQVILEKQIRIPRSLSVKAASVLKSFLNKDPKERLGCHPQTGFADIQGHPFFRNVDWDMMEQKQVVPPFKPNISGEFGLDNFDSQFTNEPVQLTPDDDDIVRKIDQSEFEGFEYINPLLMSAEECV
Briefly: Inhibition of human wild type partial length PRKCI (H215 to V587 residues) expressed in mammalian expression system at 10 uM by Kinomescan method relative to control. The method in brief:
(§2)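 Compound tested at 10 μM in a KINOMEscan binding panel of 30 kinases. Activity taken from binding between each kinase and its corresponding ligand.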

The target in series [8] is Vascular endothelial growth factor receptor 2 (Homo sapiens) (UniProt P35968). Kind of series: Inhibition of VEGFR2 in HUVEC assessed as decrease in VEGF-induced SRC phosphorylation pretreated for 30 mins followed by VEGF stimulation for 20 mins by Western blot analysis. It counts as cell-based. The method in brief: as §1
Series [9] has as its target Casein kinase I isoform alpha (Homo sapiens) (UniProt P48729). Kind of series: Inhibition of human wild type partial length CSNK1A1 (M1 to L301 residues) expressed in mammalian expression system at 10 uM by Kinomescan method relative to control. In outline:
as §2

For series [10], the species on record is Danio rerio. Kind of series: Antiangiogenic activity in transgenic zebrafish flk:EGFP embryo model of DR-mimic hyaloid vessels in larval eye lenses assessed as inhibition of high glucose induced increase in hyaloid vessel diameter pretreated with glucose 3 days post fertilization for 3 days followed by compound addition measured 6 days post fertilization by fluorescence microscopy. It counts as functional, organism-based. The method in brief: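 Transgenic flk:EGFP zebrafish embryos at 3 dpf exposed to 130 mM glucose for 3 days to induce DR-mimic hyaloid vessels, with compound at varying concentrations. Hyaloid vessel diameter measured near the optic disc in isolated eye lenses; primary branch number compared with high-glucose controls. ANOVA with Tukey's test, n = 3.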

The subject of series [11] is HUVEC. Kind of series: Inhibition of integrin in HUVEC assessed as decrease in VEGF-induced SRC/FAK phosphorylation pretreated for 30 mins followed by VEGF stimulation for 20 mins by Western blot analysis. It counts as cell-based. The note with it: Homo sapiens. In outline:
as §1

The target in series [12] is Vascular endothelial growth factor receptor 2 (Homo sapiens) (UniProt P35968). Briefly: Inhibition of VEGFR2 in HUVEC assessed as decrease in VEGF-induced PI3K phosphorylation at Tyr458 residues pretreated for 30 mins followed by VEGF stimulation for 20 mins by Western blot analysis. It counts as cell-based. The method in brief: as §1
Series [13] in a line: Metabolic stability in human liver microsomes assessed as parent compound remaining at 1 uM preincubated for 5 mins followed by NADPH addition measured after 30 mins by LC-MS/MS analysis. It counts as ADME, microsome. Conditions: read-out: Stability. The method in brief:
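Parent compound remaining after 30 min incubation with human liver microsomes.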

Series [14] is filed under the species Danio rerio. Kind of series: Toxicity in transgenic zebrafish flk:EGFP embryo model of DR-mimic hyaloid vessels in larval eye lenses measured 6 days post fertilization. It counts as organism-based. Conditions: in vivo, 144 h.
Series [15] has as its system HUVEC. Briefly: Antimigratory activity in HUVEC after 24 hrs by inverted phase contrast light microscopic analysis. It counts as functional, cell-based. Conditions: Homo sapiens. In outline: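 Migrated HUVECs counted and compared with VEGF-treated control groups. Statistics by ANOVA with Tukey's test, n = 3.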
The target of series [16] is Vascular endothelial growth factor receptor 2 (Homo sapiens) (UniProt P35968). Kind of series: Inhibition of VEGFR2 in HUVEC assessed as decrease in VEGF-induced AKT phosphorylation at Thr308 residues pretreated for 30 mins followed by VEGF stimulation for 20 mins by Western blot analysis. It counts as cell-based. In outline:
as §1

The target in series [17] is Dual specificity mitogen-activated protein kinase kinase 1 (Homo sapiens) (UniProt Q02750). Kind of series: Inhibition of human wild type partial length MEK1 (M1 to V393 residues) expressed in mammalian expression system at 10 uM by Kinomescan method relative to control. In outline:
as §2

Series [18] can be described thus: Stability in human plasma assessed as parent compound remaining at 10 uM after 30 mins by LC-MS/MS analysis. It counts as ADME, cell-free. The note with it: read-out: Stability. In outline: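 Parent compound remaining after 30 min incubation in human plasma.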
Series [19] concerns the target Vascular endothelial growth factor receptor 2 (Homo sapiens) (UniProt P35968). Briefly: Inhibition of VEGF-induced VEGFR2 phosphorylation at Tyr1175 residues in HUVEC pretreated for 30 mins followed by VEGF stimulation for 20 mins by Western blot analysis. It counts as cell-based. The method in brief:
as §1

Calls of active or inactive are those of the source. The calls are words filed in the database; no cut-off is given here.

Casein kinase I isoform alpha (Homo sapiens), sequence (P48729 2-337 limits assumed): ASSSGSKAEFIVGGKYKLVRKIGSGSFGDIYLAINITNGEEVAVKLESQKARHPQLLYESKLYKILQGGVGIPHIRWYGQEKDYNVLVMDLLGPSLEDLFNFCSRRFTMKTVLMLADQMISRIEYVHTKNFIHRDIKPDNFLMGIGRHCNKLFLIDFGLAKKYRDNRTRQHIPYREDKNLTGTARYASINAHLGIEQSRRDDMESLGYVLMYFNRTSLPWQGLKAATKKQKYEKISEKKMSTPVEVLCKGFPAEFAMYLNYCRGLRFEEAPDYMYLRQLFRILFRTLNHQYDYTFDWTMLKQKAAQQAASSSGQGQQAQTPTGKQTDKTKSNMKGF
Dual specificity mitogen-activated protein kinase kinase 1 (Homo sapiens), sequence (Q02750 whole entry, the tested form may be a part): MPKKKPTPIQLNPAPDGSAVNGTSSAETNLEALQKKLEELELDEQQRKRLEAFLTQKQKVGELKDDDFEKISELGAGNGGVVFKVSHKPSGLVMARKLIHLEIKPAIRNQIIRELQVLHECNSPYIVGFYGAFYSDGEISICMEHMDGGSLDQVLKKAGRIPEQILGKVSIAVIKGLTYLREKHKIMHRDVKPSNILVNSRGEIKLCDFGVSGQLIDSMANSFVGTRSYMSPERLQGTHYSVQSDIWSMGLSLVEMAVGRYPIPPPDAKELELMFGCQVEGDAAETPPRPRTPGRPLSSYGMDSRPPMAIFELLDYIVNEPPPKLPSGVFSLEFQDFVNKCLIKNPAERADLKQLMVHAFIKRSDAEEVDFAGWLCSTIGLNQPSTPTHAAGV

Take `CCc1ccc2c(c1)OC(C(c1ccc(O)c(O)c1)n1cc(CCN(C)C)nn1)O2` (configuration not stated): the IC50 in the series with HUVEC [1] was 95.9 µM; in the series on HUVEC [2] it was 28 µM.

With `CCc1ccc2cc(C(c3ccc(O)c(O)c3)n3cc(CCN(C)C)nn3)oc2c1` (configuration not stated), the IC50 in the series with HUVEC [1] stood at 22 µM; in the series with HUVEC [2], 6.1 µM.

With `CCc1ccc2nc(C(c3ccc(O)c(O)c3)n3cc(CCN(C)C)nn3)sc2c1` (configuration not stated), the IC50 with HUVEC [1] was 37.3 µM; in the series with HUVEC [2] it was 3.04 µM.

In the case of `CCN(CC)CCNC(=O)c1c(C)[nH]c(/C=C2\C(=O)Nc3ccc(F)cc32)c1C` [SUNITINIB], the figures for the 50% inhibitory concentration (IC50) with HUVEC [1] and in the series on HUVEC [2] were 9.92 µM and 0.546 µM, respectively.

In the case of `CCc1ccc2nc(C(c3ccc(OC)c(OC)c3)n3cc(CCN4CCCCC4)nn3)sc2c1` (configuration not stated), the inhibition result (in [3]; in series [4]; in series [5]; in series [8]; in the series with HUVEC [11]; in series [12]) was “Active” in each case. Further, the inhibition result in series [16] and in series [19] was “Active” throughout. Besides, the Papp A→B at 10 µM in [6] stood at 11 ×10⁻⁶ cm/s. Further, the IC50 is 47.5 µM with HUVEC [1] and 0.631 µM with HUVEC [2]. The inhibition in [7] was over 40%; in the series with HUVEC [2], “Dose-dependent effect”; in series [9], over 40%; in the series filed under Danio rerio [10], “Dose-dependent effect”; in series [17], over 40%. Besides, the remaining at 0.5 h, 1 µM in series [13] came out at 31%. Besides, the Activity result is “Non-Toxic” in the series listed under Danio rerio [14] and “Dose-dependent effect” in the series on HUVEC [15]. In addition, the remaining at 0.5 h, 10 µM in series [18] amounted to 95%.

For the compound `CCCNCCc1cn(C(c2ccc(OC)c(OC)c2)c2nc3ccc(CC)cc3s2)nn1` (configuration not stated), the IC50 with HUVEC [1] stood at 38.6 µM; in the series on HUVEC [2], 1.39 µM.

Turning to `CCc1ccc2nc(C(c3ccc(OC)c(OC)c3)n3cc(CCNC4CCCC4)nn3)sc2c1` (configuration not stated), the figures for the IC50 with HUVEC [1] and in the series with HUVEC [2] were 19.4 µM and 1.02 µM, respectively.

Consider `CCc1ccc2nc(C(c3ccc(OC)c(OC)c3)n3cc(CCN4CCCC4)nn3)sc2c1` (configuration not stated), for which the IC50 in the series on HUVEC [1] is 70.3 µM; with HUVEC [2], 2.84 µM.

Regarding `CCc1ccc2nc(C(c3ccc(OC)c(OC)c3)n3cc(CCN(C)C)nn3)sc2c1` (configuration not stated), the IC50 was determined as 93.5 µM in the series with HUVEC [1] and 8.27 µM in the series with HUVEC [2].

For `CCc1ccc2nc(C(c3ccc(OC)c(OC)c3)n3cc(CCN4CCOCC4)nn3)sc2c1` (configuration not stated), the IC50 with HUVEC [1] is over 100 µM; with HUVEC [2], 3.93 µM.

Consider `CCc1ccc2nc(C(c3ccc(O)c(O)c3)n3cc(CCN(C)C)nn3)oc2c1` (configuration not stated), for which the IC50 in the series on HUVEC [1] is over 100 µM; in the series on HUVEC [2] it was over 20 µM.

Regarding `CN(C)CCc1cn(C(c2ccc(O)c(O)c2)C2Oc3ccc(/C=C/OS(=O)(=O)O)cc3O2)cn1` (configuration not stated), the IC50 with HUVEC [1] was over 100 µM; in the series with HUVEC [2] it was 42.8 µM.

The values are drawn from ChEMBL document CHEMBL4130527, “New Scaffold for Angiogenesis Inhibitors Discovered by Targeted Chemical Transformations of Wondonin Natural Products” (ACS Med Chem Lett, 2017).
